In brackets after ≈: the same amount, converted by molar mass. Activity calls are given as the source filed them. No cut-off for these calls is given here.
Experiments:
Staphylococcus aureus [1] = experiment: Antibacterial activity against methicillin-resistant Staphylococcus aureus 33922 infected in in vitro pharmacokinetic model assessed as time required to 99% killing at 1500 mg, iv every 8 hrs using 10^8 CFU/ml inoculum; format: functional
Staphylococcus aureus [2] = experiment: AUBKC (0 to 24 hrs) in methicillin-resistant Staphylococcus aureus 33921 infected in in vitro pharmacokinetic model at 750 mg, iv every 8 hrs using 10^6 CFU/ml inoculum; format: functional
Outline: (§1)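 Single-compartment dilutional in vitro PK model at 37°C in 10% Mueller-Hinton broth, stirred, flow 132 ml/h. […] Inoculum 10^6 CFU/ml added 45 min before dosing, or 10^8 CFU/ml run overnight. Viable counts with β-lactamase neutralisation. AUBKC by log-linear trapezoidal rule, at least triplicate.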

Staphylococcus aureus [3] = experiment: Antibacterial activity against methicillin-resistant Staphylococcus aureus 33921 infected in in vitro pharmacokinetic model assessed as time required to 99.9% killing at 750 mg, iv every 8 hrs using 10^6 CFU/ml inoculum; format: functional
Staphylococcus aureus [4] = experiment: Antibacterial activity against methicillin-resistant Staphylococcus aureus 33829 assessed as viable count at 2 times of MIC after 24 hrs using 10^6 CFU/ml inoculum; format: functional, organism-based
Staphylococcus aureus [5] = experiment: AUBKC (0 to 48 hrs) in methicillin-resistant Staphylococcus aureus 33827 infected in in vitro pharmacokinetic model at 1500 mg, iv every 8 hrs using 10^8 CFU/ml inoculum; format: functional; outline: as §1
Staphylococcus aureus [6] = experiment: T>MIC for 1-log drop in count in methicillin-resistant Staphylococcus aureus 33815 in in vitro pharmacokinetic model after 24 hrs using 10^6 CFU/ml inoculum; format: functional
Staphylococcus aureus [7] = experiment: Antibacterial activity against methicillin-resistant Staphylococcus aureus 33922 infected in in vitro pharmacokinetic model assessed as reduction in viable count at 750 mg, iv every 8 hrs measured after 36 hrs using 10^8 CFU/ml inoculum; format: functional
Staphylococcus aureus [8] = experiment: Antibacterial activity against methicillin-resistant Staphylococcus aureus 33827 infected in in vitro pharmacokinetic model assessed as reduction in viable count at 1500 mg, iv every 8 hrs measured after 48 hrs using 10^8 CFU/ml inoculum; format: functional
Outline: (§2)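 Single-compartment dilutional in vitro PK model, 10% Mueller-Hinton broth, 37°C, stirred, dilution 132 ml/h. […] Inoculum 10^6 CFU/ml (added 45 min pre-dose) or 10^8 CFU/ml (run overnight). Viable counts by spiral plating, beta-lactamase neutralization, detection limit 10^2 CFU/ml. At least triplicate.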

Staphylococcus aureus [9] = experiment: AUBKC (0 to 24 hrs) in methicillin-resistant Staphylococcus aureus 33921 infected in in vitro pharmacokinetic model at 1500 mg, iv every 8 hrs using 10^6 CFU/ml inoculum; format: functional; outline: as §1
Staphylococcus aureus [10] = experiment: Antibacterial activity against methicillin-resistant Staphylococcus aureus; format: functional
Staphylococcus aureus [11] = experiment: Antibacterial activity against methicillin-resistant Staphylococcus aureus 33815 infected in in vitro pharmacokinetic model assessed as reduction in viable count at 1500 mg, iv every 8 hrs measured after 12 hrs using 10^6 CFU/ml inoculum; format: functional
Outline: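 Log change in viable count from time zero to 12 h, β-lactamase-neutralised spiral plating, detection limit 10^2 CFU/ml, at least triplicate.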

Staphylococcus aureus [12] = experiment: AUBKC (0 to 48 hrs) in methicillin-resistant Staphylococcus aureus 33921 infected in in vitro pharmacokinetic model at 750 mg, iv every 8 hrs using 10^6 CFU/ml inoculum; format: functional; outline: as §1
Staphylococcus aureus [13] = experiment: Antibacterial activity against methicillin-resistant Staphylococcus aureus 33827 infected in in vitro pharmacokinetic model assessed as reduction in viable count at 750 mg, iv every 8 hrs measured after 48 hrs using 10^8 CFU/ml inoculum; format: functional; outline: as §2
Staphylococcus aureus [14] = experiment: T>MIC for 2-log drop in count in methicillin-resistant Staphylococcus aureus 33829 in in vitro pharmacokinetic model after 24 hrs using 10^6 CFU/ml inoculum; format: functional
Staphylococcus aureus [15] = experiment: Antibacterial activity against methicillin-sensitive Staphylococcus aureus 5956 infected in in vitro pharmacokinetic model assessed as reduction in viable count at 1500 mg, iv every 8 hrs measured after 48 hrs using 10^6 CFU/ml inoculum; format: functional
[16] = Plasma protein binding in human; format: ADME, cell-free; conditions: read-out: PPB
Staphylococcus aureus [17] = experiment: Antibacterial activity against methicillin-resistant Staphylococcus aureus 33827 infected in in vitro pharmacokinetic model assessed as reduction in viable count at 750 mg, iv every 8 hrs measured after 24 hrs using 10^8 CFU/ml inoculum; format: functional; outline: as §2
Staphylococcus aureus [18] = experiment: Antibacterial activity against methicillin-resistant Staphylococcus aureus 33827 infected in in vitro pharmacokinetic model assessed as reduction in viable count at 1500 mg, iv every 8 hrs measured after 48 hrs using 10^6 CFU/ml inoculum; format: functional; outline: as §2
Staphylococcus aureus [19] = experiment: Antibacterial activity against methicillin-resistant Staphylococcus aureus 33815 infected in in vitro pharmacokinetic model assessed as time required to 99% killing at 750 mg, iv every 8 hrs using 10^8 CFU/ml inoculum; format: functional
Outline: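 T99 and T99.9 were taken as the times for the count to fall 99% or 99.9% from time 0, using serial viable counts over 48 h. Inoculum was 10^8 CFU/ml, grown overnight in the model before dosing.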

Staphylococcus aureus [20] = experiment: Antibacterial activity against methicillin-resistant Staphylococcus aureus 33820 assessed as viable count at 2 times of MIC after 24 hrs using 10^6 CFU/ml inoculum; format: functional, organism-based
Staphylococcus aureus [21] = experiment: AUBKC (0 to 48 hrs) in methicillin-resistant Staphylococcus aureus 33820 infected in in vitro pharmacokinetic model at 1500 mg, iv every 8 hrs using 10^6 CFU/ml inoculum; format: functional; outline: as §1
Staphylococcus aureus [22] = experiment: Antibacterial activity against methicillin-resistant Staphylococcus aureus 33820 assessed as viable count at 4 times of MIC after 48 hrs using 10^6 CFU/ml inoculum; format: functional, organism-based
Staphylococcus aureus [23] = experiment: Antibacterial activity against methicillin-resistant Staphylococcus aureus 33829 infected in in vitro pharmacokinetic model assessed as time required to 99% killing at 1500 mg, iv every 8 hrs using 10^6 CFU/ml inoculum; format: functional; outline: as §2
Staphylococcus aureus [24] = experiment: AUBKC (0 to 48 hrs) in methicillin-resistant Staphylococcus aureus 33827 infected in in vitro pharmacokinetic model at 1500 mg, iv every 8 hrs using 10^6 CFU/ml inoculum; format: functional; outline: as §1
Staphylococcus aureus [25] = experiment: Antibacterial activity against methicillin-resistant Staphylococcus aureus 33820 by 10% MH broth method; format: functional
Outline: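 Broth dilution MIC per CLSI, run in 10% Mueller-Hinton broth at nondoubling dilutions.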

Staphylococcus aureus [26] = experiment: Antibacterial activity against methicillin-resistant Staphylococcus aureus 33815 infected in in vitro pharmacokinetic model assessed as reduction in viable count at 1500 mg, iv every 8 hrs measured after 12 hrs using 10^8 CFU/ml inoculum; format: functional
Outline: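 PK model at 37°C in 10% MHB. […] A 0.5 McFarland suspension (1 ml) was added and the model run overnight to reach 10^8 CFU/ml before dosing. Counts were spiral-plated on nutrient agar with β-lactamase. Change in log CFU/ml was measured from time 0; at least triplicate.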

Staphylococcus aureus [27] = experiment: Antibacterial activity against methicillin-resistant Staphylococcus aureus 33921 infected in in vitro pharmacokinetic model assessed as time required to 99.9% killing at 1500 mg, iv every 8 hrs using 10^6 CFU/ml inoculum; format: functional

Structure (SMILES): C[C@@H](O)[C@H]1C(=O)N2C(C(=O)O)=C(S[C@H]3C[C@@H](C(=O)N4CC[C@H](NC(=O)CNC(=N)N)C4)N(C)C3)[C@H](C)[C@H]12 [TOMOPENEM]
- Time (Staphylococcus aureus [1]): 16 h
- AUBC (Staphylococcus aureus [2]): 30.9 log10CFU/ml.hr
- Time (Staphylococcus aureus [3]): 12 h
- Activity (Staphylococcus aureus [4]): inactive
- AUBC (Staphylococcus aureus [5]): 93.5 log10CFU/ml.hr
- fT>MIC (Staphylococcus aureus [6]): 8.6%
- log10CFU/ml (Staphylococcus aureus [7]): 5.5
- log10CFU/ml (Staphylococcus aureus [8]): 5.9
- AUBC (Staphylococcus aureus [9]): 32.9 log10CFU/ml.hr
- MIC50 (Staphylococcus aureus [10]): 2 mg/L (≈ 3.72 µM)
- MIC90 (Staphylococcus aureus [10]): 4 mg/L (≈ 7.44 µM)
- log10CFU/ml (Staphylococcus aureus [11]): 4.2
- AUBC (Staphylococcus aureus [12]): 41 log10CFU/ml.hr
- log10CFU/ml (Staphylococcus aureus [13]): 5.9
- fT>MIC (Staphylococcus aureus [14]): 20.8%
- log10CFU/ml (Staphylococcus aureus [15]): 4.4
- fraction unbound [16]: > 0.9
- log10CFU/ml (Staphylococcus aureus [17]): 5.2
- log10CFU/ml (Staphylococcus aureus [18]): 3.6
- Time (Staphylococcus aureus [19]): 16 h
- Activity (Staphylococcus aureus [20]): inactive
- AUBC (Staphylococcus aureus [21]): 23.4 log10CFU/ml.hr
- Activity (Staphylococcus aureus [22]): Active
- Time (Staphylococcus aureus [23]): 7 h
- AUBC (Staphylococcus aureus [24]): 35.5 log10CFU/ml.hr
- MIC (Staphylococcus aureus [25]): 6 mg/L (≈ 11.2 µM)
- log10CFU/ml (Staphylococcus aureus [26]): 1.5
- Time (Staphylococcus aureus [27]): 12 h

Source: ChEMBL document CHEMBL1255300, “Pharmacodynamics of the antibacterial effect and emergence of resistance to tomopenem, formerly RO4908463/CS-023, in an in vitro pharmacokinetic model of Staphylococcus aureus infection” (Antimicrob Agents Chemother, 2008)
